Data published in ChEMBL document CHEMBL2163270, “Design and in vitro activities of N-alkyl-N-[(8-R-2,2-dimethyl-2H-chromen-6-yl)methyl]heteroarylsulfonamides, novel, small-molecule hypoxia inducible factor-1 pathway inhibitors and anticancer agents” (J Med Chem, 2012).
≈ marks a conversion by molar mass, not a printed value. Calls of active or inactive are those of the source. The calls are words filed in the database; no cut-off is given here.

Legend:
[1] = 1-Octanol-phosphate buffer distribution coefficient, log P of the compound at pH 7.4 by HPLC analysis; assay type: physicochemical
Procedure, shortened: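 Eluent methanol:water:triethylamine 70:30:0.1 at 2 mL/min, UV 254/280 nm. Calibrated with aniline, benzene, toluene and chlorobenzene plus two shake-flask-measured reference sulfonamides.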

[2] = molecular target: Histone acetyltransferase p300 (Homo sapiens) (UniProt Q09472); assay: Inhibition of P300 CH1 domain-mediated HIF1 transcriptional activity in human LN229-V6R cells assessed as remaining activity at 2.5 uM incubated for 1 hr under normoxia followed by 24 hrs under hypoxia by luciferase reporter gene assay; assay type: cell-based
Histone acetyltransferase p300 (Homo sapiens), sequence (Q09472 whole entry, the tested form may be a part): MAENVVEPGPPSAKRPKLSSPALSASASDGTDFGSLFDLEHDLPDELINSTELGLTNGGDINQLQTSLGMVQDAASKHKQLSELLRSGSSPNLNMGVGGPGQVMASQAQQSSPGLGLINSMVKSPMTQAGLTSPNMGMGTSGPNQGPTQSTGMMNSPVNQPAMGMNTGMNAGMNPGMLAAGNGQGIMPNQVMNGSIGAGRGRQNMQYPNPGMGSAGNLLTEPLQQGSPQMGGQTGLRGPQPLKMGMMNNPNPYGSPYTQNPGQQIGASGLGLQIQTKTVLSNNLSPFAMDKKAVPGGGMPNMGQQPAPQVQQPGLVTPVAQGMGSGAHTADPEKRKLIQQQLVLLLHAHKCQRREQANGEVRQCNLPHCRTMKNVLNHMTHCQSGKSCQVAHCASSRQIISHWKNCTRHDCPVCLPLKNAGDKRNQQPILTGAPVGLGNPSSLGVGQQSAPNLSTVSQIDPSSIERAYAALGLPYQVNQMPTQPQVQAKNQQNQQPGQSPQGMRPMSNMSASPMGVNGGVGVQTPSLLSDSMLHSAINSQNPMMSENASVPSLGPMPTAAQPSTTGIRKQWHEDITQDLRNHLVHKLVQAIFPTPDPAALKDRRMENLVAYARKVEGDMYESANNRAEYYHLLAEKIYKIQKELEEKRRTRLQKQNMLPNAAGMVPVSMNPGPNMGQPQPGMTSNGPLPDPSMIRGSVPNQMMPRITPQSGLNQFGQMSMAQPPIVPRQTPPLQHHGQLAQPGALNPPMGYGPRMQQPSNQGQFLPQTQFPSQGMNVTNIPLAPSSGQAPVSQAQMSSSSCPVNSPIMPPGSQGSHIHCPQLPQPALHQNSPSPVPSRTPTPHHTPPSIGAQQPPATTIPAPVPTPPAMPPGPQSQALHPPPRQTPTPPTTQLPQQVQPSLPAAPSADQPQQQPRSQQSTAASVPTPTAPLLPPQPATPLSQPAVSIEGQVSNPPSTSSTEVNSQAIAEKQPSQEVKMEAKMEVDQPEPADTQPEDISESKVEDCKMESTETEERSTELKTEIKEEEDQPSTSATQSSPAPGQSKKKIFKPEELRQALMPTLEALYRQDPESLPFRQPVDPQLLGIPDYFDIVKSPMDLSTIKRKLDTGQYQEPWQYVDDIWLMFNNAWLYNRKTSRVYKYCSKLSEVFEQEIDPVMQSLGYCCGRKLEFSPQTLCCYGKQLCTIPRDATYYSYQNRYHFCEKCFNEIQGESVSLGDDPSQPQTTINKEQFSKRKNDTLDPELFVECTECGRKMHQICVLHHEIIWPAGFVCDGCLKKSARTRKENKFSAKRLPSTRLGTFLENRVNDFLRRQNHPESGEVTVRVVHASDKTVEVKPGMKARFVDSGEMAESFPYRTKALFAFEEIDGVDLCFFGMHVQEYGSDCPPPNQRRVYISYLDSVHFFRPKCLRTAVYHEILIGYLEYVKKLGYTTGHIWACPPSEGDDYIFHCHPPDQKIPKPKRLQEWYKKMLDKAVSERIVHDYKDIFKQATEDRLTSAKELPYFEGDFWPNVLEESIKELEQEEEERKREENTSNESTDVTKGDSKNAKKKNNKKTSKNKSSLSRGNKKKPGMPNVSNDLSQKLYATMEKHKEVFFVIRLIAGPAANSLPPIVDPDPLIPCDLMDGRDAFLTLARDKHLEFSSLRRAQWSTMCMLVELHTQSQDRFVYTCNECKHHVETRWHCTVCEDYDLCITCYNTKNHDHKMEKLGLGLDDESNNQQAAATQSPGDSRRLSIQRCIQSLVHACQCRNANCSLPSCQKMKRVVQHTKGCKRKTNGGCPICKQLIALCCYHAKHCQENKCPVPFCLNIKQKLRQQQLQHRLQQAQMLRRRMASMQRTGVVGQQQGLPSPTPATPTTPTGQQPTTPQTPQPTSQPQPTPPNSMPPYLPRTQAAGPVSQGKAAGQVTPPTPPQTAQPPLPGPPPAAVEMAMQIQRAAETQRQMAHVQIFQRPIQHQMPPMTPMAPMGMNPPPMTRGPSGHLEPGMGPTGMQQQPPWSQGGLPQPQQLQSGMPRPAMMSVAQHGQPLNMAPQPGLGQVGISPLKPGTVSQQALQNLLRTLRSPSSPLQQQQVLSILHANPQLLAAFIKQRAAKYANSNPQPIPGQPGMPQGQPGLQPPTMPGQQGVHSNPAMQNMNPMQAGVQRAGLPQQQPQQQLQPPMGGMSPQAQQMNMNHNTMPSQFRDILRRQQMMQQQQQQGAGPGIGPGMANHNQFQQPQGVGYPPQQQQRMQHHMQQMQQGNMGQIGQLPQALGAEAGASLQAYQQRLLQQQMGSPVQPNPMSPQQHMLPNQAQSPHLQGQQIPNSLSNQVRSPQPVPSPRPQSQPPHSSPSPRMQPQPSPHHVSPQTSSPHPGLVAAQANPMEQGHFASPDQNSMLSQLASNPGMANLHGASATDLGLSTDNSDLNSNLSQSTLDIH
Procedure, shortened: (§1)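 LN229-V6R cells carry a stably integrated hypoxia/HIF-inducible luciferase reporter. 3 × 10⁴ cells/well in DMEM with 10% serum, 24 h normoxia. Compound at 2.5, 5.0 or 10.0 μM in 1% DMSO, 1 h at 37 °C, then 24 h at 1% O2. Lysates mixed with luciferase substrate and read by luminometry, expressed as % of untreated control. Triplicates.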

[3] = molecular target: Histone acetyltransferase p300 (Homo sapiens) (UniProt Q09472); assay: Inhibition of P300 CH1 domain-mediated HIF1 transcriptional activity in human LN229-V6R cells assessed as reduction in luciferase activity incubated for 1 hr under normoxia followed by 24 hrs under hypoxia by reporter gene assay; assay type: cell-based; procedure, shortened: as §1
LN-229 = assay: Inhibition of luciferase activity in human LN229-Lux cells at 2.5 to 10 uM incubated for 1 hr under normoxia followed by 24 hrs under hypoxia by reporter gene assay; assay type: functional, cell-based
[4] = molecular target: Histone acetyltransferase p300 (Homo sapiens) (UniProt Q09472); assay: Inhibition of P300 CH1 domain-mediated HIF1 transcriptional activity in human LN229-V6R cells assessed as reduction in luciferase activity at 10 uM incubated for 1 hr under normoxia followed by 24 hrs under hypoxia by reporter gene assay; assay type: cell-based; procedure, shortened: as §1
[5] = Cytotoxicity against human HFF1 cells incubated for 14 days under normoxic condition by clonogenecity assay; assay type: cell-based; settings: HFF-1, 336 h
Procedure, shortened: (§2)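 Clonogenic assay in LN229 glioma or HFF-1 immortalized fibroblasts seeded at 200 or 1,000 cells/well and allowed to adhere 16 h under normoxia. Compound at 6.25-100 μM final, 1% DMSO. Plates held 1 h under normoxia, then 14 days at 21% or 1% O2. Colonies stained with 0.9% crystal violet and counted. IC50 from exponential/polynomial fit (R² ≥ 0.8).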

[6] = molecular target: Histone acetyltransferase p300 (Homo sapiens) (UniProt Q09472); assay: Inhibition of P300 CH1 domain-mediated HIFalpha protein expression in human LN229-V6R cells incubated for 1 hr under normoxia followed by 24 hrs under hypoxia by Western blot analysis; assay type: cell-based
Procedure, shortened: (§3)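 LN229-V6R cells, 2 × 10⁵ per 35 mm dish, grown 24 h under normoxia. Compound at 3-100 μM in 1% DMSO, 1 h normoxia, then 24 h at 1% O2. Lysed in SDS loading buffer and resolved on a 4-12.5% gradient gel. Immunoblotted for HIF-1α (1:500) with β-actin (1:3,000), HRP secondaries, ECL detection. Repeated at least twice.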

[7] = Cytotoxicity against human LN229 cells transfected with V6R incubated for 3 days under normoxic condition by SRB assay; assay type: functional, cell-based; settings: LN-229, 72 h
Procedure, shortened: (§4)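 SRB growth assay: LN229-V6R, 2 × 10³ cells/well, attached 24 h under normoxia. Dosed at 3-100 μM in 1% DMSO, 1 h normoxia, then normoxia or hypoxia for 3 days. Cold 10% TCA fixation, 0.04% SRB stain, dye solubilized in 10 mM Tris pH 10, OD 564 nm. Quadruplicate or sextuplicate wells, two independent experiments; IC50 by curve fit.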

[8] = Cytotoxicity against human HFF1 cells incubated for 1 hr under normoxic condition followed by 14 days under hypoxic condition by clonogenecity assay; assay type: cell-based; settings: HFF-1; procedure, shortened: as §2
[9] = 1-Octanol-phosphate buffer distribution coefficient, log P of the compound at pH 7.4 after 15 mins by shake flask method; assay type: physicochemical
Procedure, shortened: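 Shake-flask partition per OECD 107: 1-octanol and 0.2 M phosphate buffer pH 7.4 mutually presaturated by 24 h stirring at room temperature. 1-2 mg compound dissolved in 2 mL buffer-saturated octanol plus 2 mL octanol-saturated buffer, run in duplicate. Aqueous layer quantified by HPLC at 254 nm against standard curves.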

[10] = Cytotoxicity against human LN229 cells transfected with V6R incubated for 14 days under normoxic condition by clonogenecity assay; assay type: functional, cell-based; settings: LN-229, 336 h
Liver = assay: Half life in mouse liver homogenate by HPLC analysis at pH 7.4; assay type: ADME, tissue-based; settings: in vitro
Procedure, shortened: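 Mouse liver homogenate in PBS pH 7.4 (1:2 w/v) incubated with 20 μM compound at 37 °C with shaking. Timed samples extracted with acetonitrile and analysed by C8 HPLC-PDA with 2 μM α-naphthoflavone internal standard, linear range 1-50 μM. Triplicates.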

[11] = Cytotoxicity against human LN229 cells transfected with V6R incubated for 1 hr under normoxic condition followed by 3 days under hypoxic condition by SRB assay; assay type: functional, cell-based; settings: LN-229; procedure, shortened: as §4
[12] = Cytotoxicity against human LN229 cells transfected with V6R incubated for 1 hr under normoxic condition followed by 14 days under hypoxic condition by clonogenecity assay; assay type: functional, cell-based; settings: LN-229
[13] = Drug metabolism in mouse plasma after 24 hrs by HPLC analysis; assay type: ADME, cell-free; settings: read-out: Drug metabolism
Procedure, shortened: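 Compound at 20 μM incubated in fresh mouse plasma at 37 °C with shaking for 24 h. Samples extracted with acetonitrile, dried and reconstituted. Quantified by C8 reverse-phase HPLC with photodiode-array detection, 2 μM α-naphthoflavone internal standard, standard curves 1-50 μM. Triplicates.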

[14] = Aqueous solubility of the compound at pH 3 after 90 mins by laser nephelometric analysis; assay type: physicochemical; settings: aqueous medium
Procedure, shortened: (§5)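 DMSO stocks (30 mg/mL) serially diluted, then diluted into phosphate-buffered saline at pH 7.4, 5.0 or 3.0. Final drug concentrations were 1.5–300 μg/mL with 1% DMSO. Incubated 90 min at ambient temperature, and laser nephelometry located the onset of precipitation. An internal control was included.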

[15] = molecular target: Histone acetyltransferase p300 (Homo sapiens) (UniProt Q09472); assay: Inhibition of P300 CH1 domain-mediated HIFalpha protein expression in human LN229-V6R cells at 3 to 50 uM incubated for 1 hr under normoxia followed by 24 hrs under hypoxia by Western blot analysis; assay type: cell-based; procedure, shortened: as §3
[16] = Aqueous solubility of the compound at pH 7.4 after 90 mins by laser nephelometric analysis; assay type: physicochemical; settings: aqueous medium; procedure, shortened: as §5
[17] = Aqueous solubility of the compound at pH 5 after 90 mins by laser nephelometric analysis; assay type: physicochemical; settings: aqueous medium; procedure, shortened: as §5
[18] = molecular target: Histone acetyltransferase p300 (Homo sapiens) (UniProt Q09472); assay: Inhibition of P300 CH1 domain-mediated HIFalpha protein expression in human LN229-V6R cells at 100 uM incubated for 1 hr under normoxia followed by 24 hrs under hypoxia by Western blot analysis; assay type: cell-based; procedure, shortened: as §3
[19] = Aqueous solubility of the compound; assay type: physicochemical; settings: aqueous medium
Procedure, shortened: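 Saturated suspension (1–2 mg in 2 mL distilled water) sonicated 30 min at room temperature, centrifuged 1,500 g, 20 °C, 5 min, then filtered through 0.2 μm PTFE. Filtrate quantified by HPLC-UV at 254 nm against standard curves. Three independent experiments, values averaged.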

[20] = molecular target: Histone acetyltransferase p300 (Homo sapiens) (UniProt Q09472); assay: Inhibition of P300 CH1 domain-mediated HIF1 transcriptional activity in human LN229-V6R cells assessed as reduction in luciferase activity at 2.5 to 10 uM incubated for 1 hr under normoxia followed by 24 hrs under hypoxia by reporter gene assay; assay type: cell-based
Procedure, shortened: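 LN229-V6R cells carrying a stably integrated hypoxia/HIF-inducible luciferase reporter were seeded at 3 × 10⁴/well in DMEM with 10% serum and grown 24 h under normoxia. Compound was added at 2.5, 5.0 or 10.0 μM in 1% DMSO. Cells were held 1 h at 37 °C, then 24 h under hypoxia (1% O₂). Luciferase was read in lysates as percent of untreated control, in triplicate.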

Row | SMILES | logD [1] | Activity [2] | inhibition [3] | inhibition (LN-229) | t1/2 (Liver) | metabolised at 24 h [13] | also measured
1 | CC(C)CN(Cc1ccc2c(c1)C=CC(C)(C)O2)S(=O)(=O)c1ccccn1 | 4.1 | 85% | Dose-dependent effect | inactive | – | – | –
2 | CO[C@H]1/C=C\C=C(/C)C(=O)NC2=CC(=O)C(NCCN(C)C)=C(C[C@@H](C)C[C@H](OC)[C@H](O)[C@@H](C)/C=C(\C)[C@@H]1OC(N)=O)C2=O (stereo in doubt) | – | – | – | Active | – | – | –
3 | CC(C)CN(Cc1ccc2c(c1)C=CC(C)(C)O2)S(=O)(=O)c1nccn1C | 3.1 | 74% | Dose-dependent effect | inactive | – | – | –
4 | COc1cc(CN(C(C)C)S(=O)(=O)c2ccccn2)cc2c1OC(C)(C)C=C2 | – | 61% | Dose-dependent effect | inactive | 15 h | < 1% | inhibition [4]: > 60%; IC50 [5]: 55 µM; inhibition [6]: Dose-dependent effect; IC50 [7]: 73 µM; IC50 [8]: > 100 µM; logD at 0.25 h [9]: 1.3; IC50 [10]: 69 µM; IC50 [11]: 146 µM; IC50 [12]: > 100 µM
5 | CC(C)N(Cc1ccc2c(c1)C=CC(C)(C)O2)S(=O)(=O)c1ccccn1 | – | 55% | Dose-dependent effect | inactive | 20 h | < 1% | solubility kinetic at 1.5 h [14]: 17 µg/mL (≈ 45.6 µM); inhibition [4]: 60%; IC50 [5]: 62 µM; IC50 [7]: 100 µM; inhibition [15]: inactive; IC50 [8]: 93 µM; solubility kinetic at 1.5 h [16]: < 15 µg/mL; logD at 0.25 h [9]: 2; IC50 [10]: 82 µM; solubility kinetic at 1.5 h [17]: 16 µg/mL (≈ 43 µM); IC50 [11]: 126 µM; IC50 [12]: 134 µM; inhibition [18]: Active
6 | CC1(C)C=Cc2cc(CN(C3CCC3)S(=O)(=O)c3ccccn3)ccc2O1 | 3 | 53% | Dose-dependent effect | inactive | – | – | –
7 | CC(C)CN(Cc1ccc2c(c1)C=CC(C)(C)O2)S(=O)(=O)c1nccs1 | 4.4 | 78% | Dose-dependent effect | inactive | – | – | –
8 | CC1(C)C=Cc2cc(CN(C3CC3)S(=O)(=O)c3ccccn3)ccc2O1 | 3 | 71% | Dose-dependent effect | inactive | – | – | –
9 | CC1(C)C=Cc2cc(CN(C3CCCC3)S(=O)(=O)c3ccccn3)ccc2O1 | 3.8 | 60% | Dose-dependent effect | inactive | – | – | –
10 | COc1ccc(S(=O)(=O)N(Cc2ccc3c(c2)C=CC(C)(C)O3)c2ccccc2)cc1OC | 3.7 | 28% | – | inactive | 11 h | < 1% | solubility kinetic at 1.5 h [14]: < 15 µg/mL; solubility [19]: 9 nM (≈ 4.19 ng/mL); solubility kinetic at 1.5 h [16]: < 15 µg/mL; solubility kinetic at 1.5 h [17]: < 15 µg/mL; inhibition [20]: Active
11 | CC(C)CN(Cc1cc(O)c2c(c1)C=CC(C)(C)O2)S(=O)(=O)c1ccncc1 | 1.2 | 59% | Dose-dependent effect | inactive | – | < 1% | inhibition [4]: > 60%; IC50 [5]: 22 µM; inhibition [6]: Dose-dependent effect; IC50 [7]: 92 µM; IC50 [8]: 40 µM; IC50 [10]: 23 µM; IC50 [11]: 113 µM; IC50 [12]: 30 µM
12 | CC(C)CN(Cc1ccc2c(c1)C=CC(C)(C)O2)S(=O)(=O)c1ccncc1 | 3.6 | 63% | Dose-dependent effect | inactive | – | – | –
13 | CC1(C)C=Cc2cc(CN(CC3CC3)S(=O)(=O)c3ccccn3)ccc2O1 | 3.1 | 49% | Dose-dependent effect | inactive | 13 h | < 1% | –
14 | CC(C)CN(Cc1cc(O)c2c(c1)C=CC(C)(C)O2)S(=O)(=O)c1ccccn1 | 1.3 | 43% | Dose-dependent effect | inactive | 15 h | – | –
